ChEMBL document CHEMBL4396869, “Design and Synthesis of Selective Phosphodiesterase 4D (PDE4D) Allosteric Inhibitors for the Treatment of Fragile X Syndrome and Other Brain Disorders” (J Med Chem, 2019)
The source made the active and inactive calls. The rule behind the calls is not given here.

Legend:
[1] = biological target: 3',5'-cyclic-AMP phosphodiesterase 4A (Homo sapiens, UniProt P27815); assay: Inhibition of recombinant N-terminal GST tagged human PDE4A4B (2 to end residues) expressed in Sf9 cells using FAM-cAMP as substrate incubated for 60 mins by fluorescence assay; conditions: sf9, 1 h
[2] = Toxicity in dog assessed as emesis at 100 mg/kg, po; format: organism-based, Canis lupus familiaris; conditions: in vivo
[3] = biological target: T1, 3',5'-cyclic-AMP phosphodiesterase 4B (Homo sapiens, UniProt Q07343); assay: Inhibition of recombinant N-terminal GST-tagged/C-terminal His-tagged full length human PDE4B2 expressed in baculovirus infected Sf9 cells using FAM-cAMP as substrate incubated for 60 mins by fluorescence assay; conditions: sf9, 1 h
[4] = biological target: T2, cAMP and cAMP-inhibited cGMP 3',5'-cyclic phosphodiesterase 10A (Homo sapiens, UniProt Q9Y233); assay: Inhibition of recombinant human full length N-terminal GST-tagged PDE10A2 expressed in baculovirus infected Sf9 cells using FAM-cAMP as substrate incubated for 60 mins by fluorescence assay; conditions: sf9, 1 h
[5] = biological target: cGMP-specific 3',5'-cyclic phosphodiesterase (Homo sapiens, UniProt O76074); assay: Inhibition of recombinant human N-terminal GST-tagged PDE5A1 expressed in baculovirus infected Sf9 cells using FAM-cGMP as substrate incubated for 60 mins by fluorescence assay; conditions: sf9, 1 h
[6] = biological target: T1, 3',5'-cyclic-AMP phosphodiesterase 4B; assay: Inhibition of recombinant human N-terminal GST-tagged PDE4B3 (2 to 721 residues) expressed in baculovirus infected Sf9 cells using FAM-cAMP as substrate incubated for 60 mins by fluorescence assay; conditions: sf9, 1 h
[7] = Stability in mouse liver microsomes assessed as parent compound remaining at 1 uM measured after 30 mins by LC-MS/MS analysis; format: ADME, Microsome; conditions: read-out: Stability
Outline: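 Liver microsome stability run by a contract lab using standard protocols. Parent compound remaining measured after 30 min incubation.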

[8] = system: Mustela putorius furo; assay: Induction of emesis in ferret up to 30 mg/kg, po; format: organism-based; conditions: in vivo
[9] = biological target: High affinity 3',5'-cyclic-AMP phosphodiesterase 7A (Homo sapiens, UniProt Q13946); assay: Inhibition of recombinant human N-terminal GST-tagged PDE7A2 (122 to end residues) expressed in baculovirus infected Sf9 cells using FAM-cAMP as substrate incubated for 60 mins by fluorescence assay; conditions: sf9, 1 h
[10] = biological target: T3, 3',5'-cyclic-AMP phosphodiesterase 4D (Homo sapiens, UniProt Q08499); assay: Inhibition of recombinant human N-terminal GST-tagged PDE4D2 (2 to 507 residues) expressed in baculovirus infected Sf9 cells using FAM-cAMP as substrate incubated for 60 mins by fluorescence assay; conditions: sf9, 1 h
[11] = Vascular toxicity in dog during 90 days study by microscopic analysis; set-up: species or system Canis lupus familiaris; conditions: in vivo, 2160 h
[12] = Ratio of drug level in C57Bl6 mouse brain to plasma; format: ADME
[13] = Oral bioavailability in dog; format: ADME, organism-based, Canis lupus familiaris; conditions: in vivo
[14] = Vascular toxicity in dog measured for 90 days; set-up: species or system Canis lupus familiaris; conditions: in vivo, 2160 h
[15] = Cmax in ICR mouse at 30 mg/kg, po; conditions: in vivo
[16] = Inhibition of recombinant human His6-tagged PDE4D UCR2 deletion mutant catalytic domain expressed in baculovirus infected Sf9 insect cells using cAMP as substrate preincubated for 5 to 10 mins followed by substrate addition and measured for 10 mins by yeast myokinase/pyruvate kinase/lactate dehydrogenase-coupled fluorescence assay relative to control
[17] = Cardiovascular toxicity in dog at 100 mg/kg, po; format: organism-based, Canis lupus familiaris; conditions: in vivo
[18] = Oral bioavailability in C57Bl6 mouse; format: ADME, organism-based; conditions: in vivo
[19] = biological target: Cone cGMP-specific 3',5'-cyclic phosphodiesterase subunit alpha' (Homo sapiens, UniProt P51160); assay: Inhibition of recombinant human N-terminal GST-tagged PDE6C expressed in baculovirus infected Sf9 cells using FAM-cGMP as substrate incubated for 60 mins by fluorescence assay; conditions: sf9, 1 h
[20] = biological target: Cytochrome P450 3A4 (Homo sapiens, UniProt P08684); assay: Inhibition of CYP3A4 (unknown origin) by fluorescence-based assay; format: ADME
Outline: (§1)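 CYP inhibition run with a fluorescent substrate by a contract laboratory under standard protocols; IC50 reported.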

[21] = biological target: Cytochrome P450 2C9 (Homo sapiens, UniProt P11712); assay: Inhibition of CYP2C9 (unknown origin) by fluorescence-based assay; format: ADME; outline: as §1
[22] = biological target: 3',5'-cyclic-AMP phosphodiesterase 4C (Homo sapiens, UniProt Q08493); assay: Inhibition of recombinant human full length N-terminal GST-tagged PDE4C1 expressed in baculovirus infected Sf9 cells using FAM-cAMP as substrate incubated for 60 mins by fluorescence assay; conditions: sf9, 1 h
[23] = Oral bioavailability in rat; format: ADME, organism-based; conditions: in vivo
[24] = biological target: cGMP-inhibited 3',5'-cyclic phosphodiesterase 3B (Homo sapiens, UniProt Q13370); assay: Inhibition of recombinant N-terminal GST-tagged human PDE3B (592-end residues) expressed in baculovirus infected Sf9 cells using FAM-cAMP as substrate incubated for 60 mins by fluorescence assay; conditions: sf9, 1 h
[25] = Permeability across apical to basal side in MDCK-MDR1 cells; format: ADME, cell-based, Canis lupus familiaris; conditions: dog
Outline: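 Cellular permeability in MDCK-MDR1 cells, apical-to-basal and basal-to-apical, run by a contract lab using standard protocols. Efflux ratio taken as B-A/A-B.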

[26] = Vascular toxicity in rat during 28 days study by microscopic analysis; conditions: in vivo, 672 h
[27] = system: Mus musculus; assay: Memory enhancement effect in ICR mouse assessed as improvement in novel object discrimination at 0.3 to 30 mg/kg, po administered via gavage measured for 5 mins by open field test; format: functional, organism-based
Outline: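 Male ICR mice (25–30 g), dosed by oral gavage in 5% DMSO, 5% Solutol in PBS. Three phases in an open field box: 10 min habituation on day 1, 5 min training with identical objects on day 2, 5 min test with familiar and novel objects on day 3 (24 h delay). Exploration times recorded; discrimination index d2 = (b − a)/(a + b).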

[28] = Inhibition of recombinant N-terminal GST-tagged full length human PDE4A1A expressed in baculovirus infected Sf9 cells using FAM-cAMP as substrate incubated for 60 mins by fluorescence assay; conditions: sf9, 1 h
[29] = biological target: Voltage-gated inwardly rectifying potassium channel KCNH2 (Homo sapiens, UniProt Q12809); assay: Inhibition of human ERG
[30] = Toxicity in dog assessed as weight loss at 100 mg/kg, po; format: organism-based, Canis lupus familiaris; conditions: in vivo
[31] = biological target: T2, cAMP and cAMP-inhibited cGMP 3',5'-cyclic phosphodiesterase 10A; assay: Inhibition of recombinant human N-terminal GST-tagged PDE10A1 (2 to 789 residues) expressed in baculovirus infected Sf9 cells using FAM-cAMP as substrate incubated for 60 mins by fluorescence assay; conditions: sf9, 1 h
[32] = Protein binding in rat plasma; format: ADME, cell-free; conditions: read-out: PPB
[33] = biological target: T3, 3',5'-cyclic-AMP phosphodiesterase 4D; assay: Inhibition of recombinant human full length N-terminal GST-tagged PDE4D3 expressed in baculovirus infected Sf9 cells using FAM-cAMP as substrate incubated for 60 mins by fluorescence assay; conditions: sf9, 1 h
[34] = Aqueous kinetic solubility of the compound in pH 7.4 PBS buffer at 100 uM measured after 1 hr; format: physicochemical; conditions: pH 7.4, 1 h
[35] = Toxicity in rat assessed as weight loss at 100 mg/kg, po; format: organism-based; conditions: in vivo
[36] = biological target: T1, 3',5'-cyclic-AMP phosphodiesterase 4B; assay: Inhibition of recombinant N-terminal GST-tagged full length human PDE4B1 expressed in baculovirus infected Sf9 cells using FAM-cAMP as substrate incubated for 60 mins by fluorescence assay; conditions: sf9, 1 h
[37] = Toxicity in dog assessed as tremor at 100 mg/kg, po; format: organism-based, Canis lupus familiaris; conditions: in vivo

T1 sequence (Q07343 whole entry): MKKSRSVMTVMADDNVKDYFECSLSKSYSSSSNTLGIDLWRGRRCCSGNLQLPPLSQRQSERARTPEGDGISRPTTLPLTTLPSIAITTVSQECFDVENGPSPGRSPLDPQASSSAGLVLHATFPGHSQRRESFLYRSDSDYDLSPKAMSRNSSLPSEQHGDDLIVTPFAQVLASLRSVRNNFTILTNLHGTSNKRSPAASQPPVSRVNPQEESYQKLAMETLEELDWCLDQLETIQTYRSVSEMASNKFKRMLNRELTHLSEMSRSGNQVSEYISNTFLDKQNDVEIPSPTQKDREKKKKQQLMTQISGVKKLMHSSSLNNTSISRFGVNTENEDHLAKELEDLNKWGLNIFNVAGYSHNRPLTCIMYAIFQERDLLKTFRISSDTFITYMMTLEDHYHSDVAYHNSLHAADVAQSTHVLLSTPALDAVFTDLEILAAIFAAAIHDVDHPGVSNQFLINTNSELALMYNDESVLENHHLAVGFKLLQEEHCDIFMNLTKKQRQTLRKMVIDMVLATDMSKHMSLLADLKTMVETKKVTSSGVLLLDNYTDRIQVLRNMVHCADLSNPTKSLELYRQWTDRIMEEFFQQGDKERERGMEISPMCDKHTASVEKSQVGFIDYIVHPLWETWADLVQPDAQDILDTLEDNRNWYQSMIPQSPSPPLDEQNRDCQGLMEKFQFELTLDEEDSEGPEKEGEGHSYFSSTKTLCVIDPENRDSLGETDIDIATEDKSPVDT
T3 sequence (Q08499 whole entry, the tested form may be a part): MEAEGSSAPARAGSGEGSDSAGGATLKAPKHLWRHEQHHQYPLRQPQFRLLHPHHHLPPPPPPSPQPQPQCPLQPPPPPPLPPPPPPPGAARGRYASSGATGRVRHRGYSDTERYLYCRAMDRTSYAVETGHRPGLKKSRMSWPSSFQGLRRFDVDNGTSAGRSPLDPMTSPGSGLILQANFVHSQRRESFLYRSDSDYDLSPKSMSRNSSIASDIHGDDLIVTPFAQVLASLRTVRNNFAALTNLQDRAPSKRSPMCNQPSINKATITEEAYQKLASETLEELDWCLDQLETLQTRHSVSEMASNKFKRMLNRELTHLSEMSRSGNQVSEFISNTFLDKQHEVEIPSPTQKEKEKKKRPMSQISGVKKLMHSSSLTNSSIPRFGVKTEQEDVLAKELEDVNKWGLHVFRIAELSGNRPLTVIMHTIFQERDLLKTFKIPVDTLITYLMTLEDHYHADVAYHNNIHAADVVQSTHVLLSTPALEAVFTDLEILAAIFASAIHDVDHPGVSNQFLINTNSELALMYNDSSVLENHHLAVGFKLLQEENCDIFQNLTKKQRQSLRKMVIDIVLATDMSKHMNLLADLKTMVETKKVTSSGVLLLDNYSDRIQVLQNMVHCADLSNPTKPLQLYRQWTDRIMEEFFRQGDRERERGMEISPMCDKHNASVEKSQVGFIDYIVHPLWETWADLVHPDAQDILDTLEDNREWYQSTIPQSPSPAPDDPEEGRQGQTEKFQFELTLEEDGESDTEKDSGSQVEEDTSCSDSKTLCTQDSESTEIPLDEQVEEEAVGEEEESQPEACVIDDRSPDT
T2 sequence (Q9Y233 whole entry): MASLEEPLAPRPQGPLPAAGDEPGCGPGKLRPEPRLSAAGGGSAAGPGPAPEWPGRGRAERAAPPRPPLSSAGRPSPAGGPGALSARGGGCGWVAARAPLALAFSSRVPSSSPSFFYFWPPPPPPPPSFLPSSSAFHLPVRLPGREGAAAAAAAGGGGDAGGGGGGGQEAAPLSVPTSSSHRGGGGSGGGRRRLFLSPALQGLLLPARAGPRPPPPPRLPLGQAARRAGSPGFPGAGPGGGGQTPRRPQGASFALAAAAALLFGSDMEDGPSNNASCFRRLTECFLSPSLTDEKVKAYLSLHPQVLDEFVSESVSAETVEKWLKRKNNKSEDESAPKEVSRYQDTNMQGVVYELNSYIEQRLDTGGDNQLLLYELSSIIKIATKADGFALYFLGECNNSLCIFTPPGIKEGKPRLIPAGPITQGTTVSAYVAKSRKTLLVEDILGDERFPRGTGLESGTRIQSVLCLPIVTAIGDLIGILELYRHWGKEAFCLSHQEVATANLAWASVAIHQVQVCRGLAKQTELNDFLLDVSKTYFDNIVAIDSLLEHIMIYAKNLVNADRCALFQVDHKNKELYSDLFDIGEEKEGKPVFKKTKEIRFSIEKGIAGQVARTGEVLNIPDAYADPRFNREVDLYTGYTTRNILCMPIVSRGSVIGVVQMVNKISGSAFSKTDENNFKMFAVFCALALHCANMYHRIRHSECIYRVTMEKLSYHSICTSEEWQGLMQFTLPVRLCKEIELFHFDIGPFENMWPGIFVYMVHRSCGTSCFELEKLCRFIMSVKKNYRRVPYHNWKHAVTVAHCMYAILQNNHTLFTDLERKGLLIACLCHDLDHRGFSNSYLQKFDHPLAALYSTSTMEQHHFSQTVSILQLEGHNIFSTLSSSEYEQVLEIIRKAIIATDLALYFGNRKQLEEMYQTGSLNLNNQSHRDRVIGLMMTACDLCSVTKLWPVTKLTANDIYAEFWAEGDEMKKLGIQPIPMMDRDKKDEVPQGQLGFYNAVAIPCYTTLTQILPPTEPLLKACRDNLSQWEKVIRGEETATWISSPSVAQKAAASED
Cytochrome P450 3A4, sequence (P08684 whole entry): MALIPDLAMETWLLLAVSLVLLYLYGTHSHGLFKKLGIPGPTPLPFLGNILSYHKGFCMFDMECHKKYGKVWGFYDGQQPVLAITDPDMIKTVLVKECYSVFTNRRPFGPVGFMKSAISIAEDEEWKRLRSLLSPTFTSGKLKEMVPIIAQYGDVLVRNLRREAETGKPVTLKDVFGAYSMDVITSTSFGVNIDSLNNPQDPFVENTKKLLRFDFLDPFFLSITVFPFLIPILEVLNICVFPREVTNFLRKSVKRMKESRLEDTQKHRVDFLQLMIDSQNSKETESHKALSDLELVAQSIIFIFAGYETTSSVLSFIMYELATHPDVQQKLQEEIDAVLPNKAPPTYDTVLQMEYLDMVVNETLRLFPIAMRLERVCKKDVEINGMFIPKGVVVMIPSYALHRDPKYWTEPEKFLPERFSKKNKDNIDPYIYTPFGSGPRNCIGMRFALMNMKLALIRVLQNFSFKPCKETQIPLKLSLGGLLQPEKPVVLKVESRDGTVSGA
Cytochrome P450 2C9, sequence (P11712 whole entry): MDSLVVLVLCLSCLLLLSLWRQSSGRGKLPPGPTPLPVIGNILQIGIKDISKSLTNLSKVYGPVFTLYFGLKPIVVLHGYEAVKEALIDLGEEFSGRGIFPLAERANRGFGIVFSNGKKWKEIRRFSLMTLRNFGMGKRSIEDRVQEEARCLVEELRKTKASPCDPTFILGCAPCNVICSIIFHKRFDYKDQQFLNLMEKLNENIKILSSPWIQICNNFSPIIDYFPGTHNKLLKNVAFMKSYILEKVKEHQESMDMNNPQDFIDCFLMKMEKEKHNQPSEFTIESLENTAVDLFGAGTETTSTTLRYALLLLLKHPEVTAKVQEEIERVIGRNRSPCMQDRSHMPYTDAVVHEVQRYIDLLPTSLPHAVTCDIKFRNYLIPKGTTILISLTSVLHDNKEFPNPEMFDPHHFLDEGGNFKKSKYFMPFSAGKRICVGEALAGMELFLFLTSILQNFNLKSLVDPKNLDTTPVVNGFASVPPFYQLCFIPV
Cone cGMP-specific 3',5'-cyclic phosphodiesterase subunit alpha', sequence (P51160 whole entry): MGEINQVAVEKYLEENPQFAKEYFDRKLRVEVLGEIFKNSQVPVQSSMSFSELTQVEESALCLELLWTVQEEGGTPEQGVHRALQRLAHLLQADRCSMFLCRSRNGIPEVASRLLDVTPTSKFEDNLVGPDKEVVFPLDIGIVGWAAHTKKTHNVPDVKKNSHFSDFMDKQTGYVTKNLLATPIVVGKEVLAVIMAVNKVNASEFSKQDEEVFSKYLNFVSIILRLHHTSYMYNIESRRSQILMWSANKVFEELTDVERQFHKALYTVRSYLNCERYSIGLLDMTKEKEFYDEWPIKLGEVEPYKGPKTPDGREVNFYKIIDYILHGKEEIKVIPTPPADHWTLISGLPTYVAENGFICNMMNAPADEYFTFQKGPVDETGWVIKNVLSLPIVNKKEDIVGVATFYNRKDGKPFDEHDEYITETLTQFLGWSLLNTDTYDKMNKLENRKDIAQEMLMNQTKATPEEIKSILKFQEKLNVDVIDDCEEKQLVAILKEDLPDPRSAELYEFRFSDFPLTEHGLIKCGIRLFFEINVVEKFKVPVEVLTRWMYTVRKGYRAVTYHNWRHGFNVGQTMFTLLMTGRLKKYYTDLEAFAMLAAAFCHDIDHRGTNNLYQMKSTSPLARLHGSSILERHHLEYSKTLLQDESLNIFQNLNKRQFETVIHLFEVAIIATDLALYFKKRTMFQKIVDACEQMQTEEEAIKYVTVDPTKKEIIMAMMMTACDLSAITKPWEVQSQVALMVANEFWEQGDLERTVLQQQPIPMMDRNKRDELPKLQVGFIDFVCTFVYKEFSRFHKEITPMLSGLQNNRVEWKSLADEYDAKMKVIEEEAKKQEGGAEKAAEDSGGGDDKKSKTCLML
High affinity 3',5'-cyclic-AMP phosphodiesterase 7A, sequence (Q13946 whole entry, the tested form may be a part): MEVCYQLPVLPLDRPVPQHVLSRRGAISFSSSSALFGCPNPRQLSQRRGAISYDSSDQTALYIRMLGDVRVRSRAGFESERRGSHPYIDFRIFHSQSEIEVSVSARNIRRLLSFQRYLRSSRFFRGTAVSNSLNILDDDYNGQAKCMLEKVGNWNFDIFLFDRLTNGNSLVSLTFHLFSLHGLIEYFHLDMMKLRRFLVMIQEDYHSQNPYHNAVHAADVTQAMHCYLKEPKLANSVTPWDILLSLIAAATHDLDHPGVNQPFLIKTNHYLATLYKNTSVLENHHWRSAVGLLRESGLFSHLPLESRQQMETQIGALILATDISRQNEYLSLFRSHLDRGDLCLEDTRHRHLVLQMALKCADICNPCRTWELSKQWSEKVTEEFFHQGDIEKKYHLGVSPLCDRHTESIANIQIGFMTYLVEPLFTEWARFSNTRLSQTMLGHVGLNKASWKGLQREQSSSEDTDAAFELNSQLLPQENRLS

## O=C(O)Cc1ccc(Cc2cc(-c3cccc(Cl)c3)nc(C(F)(F)F)c2)cc1 [ZATOLMILAST]
[1]
  inhibition (INH): Not Active
[2]
  Activity: Toxic
[3]
  inhibition (INH): Not Active
[4]
  inhibition (INH): Not Active
[5]
  inhibition (INH): Not Active
[6]
  inhibition (INH): Not Active
[7]
  remaining at 0.5 h, 1 µM: 88 to 100%
[8]
  Activity: Non-Toxic
[9]
  inhibition (INH): Not Active
[10]
  inhibition (INH): Not Active
[11]
  Activity: Non-Toxic
[12]
  BPR: 0.45
[13]
  bioavailability: 80 to 100%
[14]
  Activity: Non-Toxic
[15]
  Cmax: 11475 ng/mL
[16]
  inhibition: inactive
[17]
  Activity: Non-Toxic
[18]
  F: 82%
[19]
  inhibition (INH): Not Active
[20]
  IC50: 15 µM
[21]
  IC50: > 51 µM
[22]
  inhibition (INH): Not Active
[23]
  bioavailability: 80 to 100%
[24]
  inhibition (INH): Not Active
[25]
  permeability: 53 ×10⁻⁶ cm/s
[26]
  Activity: Non-Toxic
[27]
  Activity: Active
[28]
  inhibition (INH): Not Active
[29]
  IC50: > 10 µM
[30]
  Activity: Toxic
[31]
  inhibition (INH): Not Active
[32]
  fraction unbound: 0.002 to 0.005
[33]
  inhibition (INH): Not Active
[34]
  Kinetic_solubility: 95 µM
[35]
  Activity: Toxic
[36]
  inhibition (INH): Not Active
[37]
  Activity: Toxic
